Consider six molecules from article PMC3601785 (ACS medicinal chemistry letters, 2012).

The nature of series [1]: pharmacokinetic analysis, single i.v. or i.p. dose. It is filed as in vivo, male CD-1 mice. The note with it: male, CD-1, mouse, plasma, other: intravenous (i.v.) or intraperitoneal (i.p.). The gist of the method: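 Single dose given iv or ip to male CD-1 mice in 1:1:15 Cremophor:EtOH:phosphate-buffered saline. Plasma concentrations used to derive half-life, Cmax, C0 (maximum plasma concentration extrapolated to t = 0) and AUC extrapolated to infinity and normalized to dose in mg/kg.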

For series [2], the system named is p70 S6 kinase. The note with it: cited from earlier work.
For series [3], the system named is Aurora B. The settings on record: [ATP] lower than in the RSK assay; cited from earlier work.
For series [4], the system named is RSK biomarkers (peEF2, cyclin D1, phospho-motif) in MCF-7 cells. Briefly: RSK biomarkers in PMA-stimulated MCF-7 cells by immunoblotting. It is filed as cell-based, human. The settings on record: MCF-7 cells pre-treated with SL0101 (100 μM) or 7 (25 μM), then PMA. The gist of the method: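 MCF-7 cells pretreated with test compound (reference inhibitor 100 μM; analogue 25 μM) or vehicle, then treated with DMSO or the mitogen PMA. Lysates analysed by immunoblotting for RSK biomarkers, including eEF2 phosphorylation.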

Series [5] in a line: aqueous solubility. It is filed as physicochemical.
The test system of series [6] is mitogen-and stress-activated kinase. The note with it: cited from earlier work.
Series [7] relates to PIM 3. The settings on record: [ATP] lower than in the RSK assay; cited from earlier work.
For series [8], the target named is T1, purified, recombinant RSK2 (Homo sapiens, UniProt P51812). As to the kind of experiment: in vitro kinase assay, inhibition of purified recombinant RSK2. It counts as biochemical.
T1 sequence (P51812 whole entry, species assumed): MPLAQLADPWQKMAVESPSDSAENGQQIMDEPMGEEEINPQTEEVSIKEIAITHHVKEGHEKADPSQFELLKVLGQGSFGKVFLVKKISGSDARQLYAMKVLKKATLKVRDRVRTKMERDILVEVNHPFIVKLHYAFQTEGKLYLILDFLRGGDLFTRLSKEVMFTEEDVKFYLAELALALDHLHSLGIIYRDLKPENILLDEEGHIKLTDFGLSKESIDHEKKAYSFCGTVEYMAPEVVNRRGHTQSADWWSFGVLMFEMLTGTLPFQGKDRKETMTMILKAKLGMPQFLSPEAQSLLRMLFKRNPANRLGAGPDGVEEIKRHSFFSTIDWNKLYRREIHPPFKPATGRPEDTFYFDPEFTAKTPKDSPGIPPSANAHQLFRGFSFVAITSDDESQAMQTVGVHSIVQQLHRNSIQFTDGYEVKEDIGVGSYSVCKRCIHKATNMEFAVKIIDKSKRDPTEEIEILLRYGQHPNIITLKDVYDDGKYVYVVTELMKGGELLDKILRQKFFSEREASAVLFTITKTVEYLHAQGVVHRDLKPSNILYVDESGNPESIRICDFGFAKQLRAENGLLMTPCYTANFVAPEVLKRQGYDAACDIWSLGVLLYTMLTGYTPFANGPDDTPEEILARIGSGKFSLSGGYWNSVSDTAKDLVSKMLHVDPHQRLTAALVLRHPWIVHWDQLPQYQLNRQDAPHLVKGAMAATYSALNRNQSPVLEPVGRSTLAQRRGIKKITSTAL
The test system of series [9] is MCF-7 cells. As to the kind of experiment: MCF-7 proliferation. It counts as cell-based, human. The gist of the method: (§1)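 Test compound added at time 0 at various concentrations. Proliferation read as cellular ATP content after 48 h of treatment. Values expressed as fold proliferation as a percentage of vehicle-treated cells. n = 3 experiments, each in quadruplicate, with SD and Student's t test against vehicle; for MCF-7, also against the reference inhibitor.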

For series [10], the system named is MCF-10A cells. As to the kind of experiment: MCF-10A proliferation. The settings on record: various concentrations, 48 h. It counts as cell-based. The gist of the method: as §1
Series [11] addresses T1, purified, recombinant RSK2. The settings on record: cited from earlier work.

Each structure is given as a SMILES string.

The term half-life denotes the time needed for the level to fall by half in the phase considered. A high value points to slow decline. Broadly, the solubility is the dissolved amount per volume that the medium holds. In turn, `CC(=O)O[C@@H]1[C@@H](OC(C)=O)[C@@H](O)[C@H](Oc2c(-c3ccc(O)cc3)oc3cc(O)cc(O)c3c2=O)O[C@H]1C` [SL0101] came in with a half-life in series [1] below 30 min. In series [2], the “inhibition of p70 S6 kinase” value is “did not inhibit”. Also, the “inhibition of Aurora B” value in series [3] is given as “partially inhibit”. In series [4], the “cyclin D1 levels” value is on record as “decreased cyclin D1 levels”; the “intensity of band at ~ 27 kDa, (Lys/Arg)XX(Lys/Arg)X(pSer/pThr) motif antibody” value is “intensity decreases”; the “peEF2 levels compared to the PMA control” value was “increased peEF2 levels”. Further, the solubility entry in series [5] (carrier of 1:1:15 Cremophor:EtOH:phosphate-buffered saline was required) is listed as “limited solubility”. Also, the “inhibition of mitogen-and stress-activated kinase” value in series [6] is given as “did not inhibit”. The “inhibition of PIM 3” value in [7] was “partially inhibit”.

`CCC[C@@H]1O[C@@H](Oc2c(-c3ccc(O)cc3)oc3cc(O)cc(O)c3c2=O)[C@H](O)[C@H](O)[C@H]1OC(C)=O` [compound 5]: the “change of RSK2 IC50 in comparison to the 5″-n-propyl analogue 3” value (“change … to the 5″-n-propyl analogue 3” for short) in series [8] is “increased the IC50, but this difference was not statistically significant”.

As to `CCC[C@@H]1O[C@@H](Oc2c(-c3ccc(O)cc3)oc3cc(O)cc(O)c3c2=O)[C@H](OC(C)=O)[C@H](O)[C@H]1OC(C)=O` [compound 6], the “change … to the 5″-n-propyl analogue 3” value in series [8] is reported as “did not alter the IC50”.

Turning to `CCC[C@@H]1O[C@@H](Oc2c(-c3ccc(O)cc3)oc3cc(O)cc(O)c3c2=O)[C@H](O)[C@H](OC(C)=O)[C@H]1OC(C)=O` [compound 7], the “ability to inhibit MCF-7 proliferation, fold better compared to SL0101 (1)” value in [9] is 2 fold. Further, the “inhibition of MCF-7 proliferation” value in series [9] (various concentrations, 48 h) is recorded as “inhibits MCF-7”. Besides, the “inhibition of MCF-10A proliferation” value in [10] was “not MCF-10A proliferation”. In [4], the “cyclin D1 levels” value is “decreased cyclin D1 levels”; the “intensity of band at ~ 27 kDa, (Lys/Arg)XX(Lys/Arg)X(pSer/pThr) motif antibody” value is given as “intensity decreases”; the “peEF2 levels compared to the PMA control” value is reported as “increased peEF2 levels”. The same molecule returned a solubility in [5] (aqueous solution) of at most 25 µM.

Turning to `CCC[C@@H]1O[C@@H](Oc2c(-c3ccc(O)cc3)oc3cc(O)cc(O)c3c2=O)[C@H](OC(C)=O)[C@H](OC(C)=O)[C@H]1OC(C)=O` [compound 8], the “change … to the 5″-n-propyl analogue 3” value in [8] is “doubled the IC50”.

In the case of `CC1OC(Oc2c(-c3ccc(O)cc3)oc3cc(O)cc(O)c3c2=O)C(O)C(O)C1O` (centres unmarked) [deacetylated SL0101], the “potency for RSK inhibition, fold less potent than SL0101 (1)” value in [11] is recorded as ~ 10 fold.
